Rows were chosen to be rich in hits. Some 3% of all compounds tested hit in one or more screens of this group.
Apaf-1 inh – inhibitors of human Apaf-1 apoptosome, primary screen, biochemical, DEVD-Rh110 fluorescence, uHTS | Apoptotic protease-activating factor 1 (Homo sapiens), O14727 | reconstituted apoptosome caspase-3 activity | AID 489030, 2010 | hit rate 0.71% among 330,000 | inhibition, % at 20 µM; active = inhibition of at least 40% at 20 µM;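 also: plate controls were DMSO wells for no effect and DEVD-CHO caspase inhibitor wells for full effect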
Target sequence (O14727 whole entry, looked up): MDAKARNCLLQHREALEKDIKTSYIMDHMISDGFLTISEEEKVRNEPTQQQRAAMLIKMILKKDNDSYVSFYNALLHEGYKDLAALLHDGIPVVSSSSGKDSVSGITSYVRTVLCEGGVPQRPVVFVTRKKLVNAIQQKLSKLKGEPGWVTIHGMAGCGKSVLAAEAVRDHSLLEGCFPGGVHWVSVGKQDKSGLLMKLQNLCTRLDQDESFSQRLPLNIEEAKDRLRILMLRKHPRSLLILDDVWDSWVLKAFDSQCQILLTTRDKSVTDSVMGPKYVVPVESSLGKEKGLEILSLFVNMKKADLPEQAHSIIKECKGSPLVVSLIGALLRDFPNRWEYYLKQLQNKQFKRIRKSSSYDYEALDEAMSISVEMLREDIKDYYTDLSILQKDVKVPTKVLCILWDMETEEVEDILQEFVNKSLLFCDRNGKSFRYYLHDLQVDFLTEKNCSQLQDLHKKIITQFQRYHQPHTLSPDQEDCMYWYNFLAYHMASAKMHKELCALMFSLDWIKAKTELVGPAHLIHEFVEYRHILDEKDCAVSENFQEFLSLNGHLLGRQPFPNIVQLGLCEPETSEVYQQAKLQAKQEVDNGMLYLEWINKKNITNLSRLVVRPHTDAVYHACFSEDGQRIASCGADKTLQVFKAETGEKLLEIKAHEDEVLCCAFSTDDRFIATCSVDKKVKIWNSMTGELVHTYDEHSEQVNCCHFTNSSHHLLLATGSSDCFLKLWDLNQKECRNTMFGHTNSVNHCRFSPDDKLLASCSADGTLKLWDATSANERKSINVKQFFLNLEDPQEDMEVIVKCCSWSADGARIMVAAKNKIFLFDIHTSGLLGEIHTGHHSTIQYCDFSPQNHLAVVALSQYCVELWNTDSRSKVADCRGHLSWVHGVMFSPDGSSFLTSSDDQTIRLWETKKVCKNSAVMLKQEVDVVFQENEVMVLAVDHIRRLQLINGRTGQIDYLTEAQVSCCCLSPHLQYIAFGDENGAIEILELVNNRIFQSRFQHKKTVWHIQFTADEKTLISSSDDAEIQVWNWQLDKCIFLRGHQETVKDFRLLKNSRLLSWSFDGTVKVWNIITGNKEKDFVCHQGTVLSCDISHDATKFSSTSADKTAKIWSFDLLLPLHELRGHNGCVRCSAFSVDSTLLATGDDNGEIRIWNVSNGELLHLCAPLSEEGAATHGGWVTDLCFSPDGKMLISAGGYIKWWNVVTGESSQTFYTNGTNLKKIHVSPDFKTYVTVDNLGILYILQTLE
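System: Apoptosome proteins | Medium: Hepes pH 7.5 with detergent and BSA | Also added: Cytochrome c trigger plus (Z-DEVD)2-Rh110 caspase-3 substrate | Incubation: 30 min compound preincubation, 50 min activation, room temperature | Detection: Rhodamine 110 fluorescence at Ex 480/Em 540 nm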
UBC13 inh – UBC13 polyubiquitin chain formation inhibitors, primary screen, biochemical, TR-FRET, uHTS. Ubiquitin-conjugating enzyme E2 N (Homo sapiens), P61088. inhibition, % at 20 µM. hit rate 0.47% among 330,000. AID 485273, 2010; in the data active = inhibition above about 45%, passing the limit was not always enough
SENP7 block – SENP7 protease inhibitors, primary screen, biochemical, luminescence, uHTS | hit rate 1.5% among 330,000 | recombinant SENP7, Z-RLRGG-aminoluciferin luminescence, 40 min | inhibition, % at 5 µM | Sentrin-specific protease 7 (Homo sapiens), Q9BQF6;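 active = inhibition above about 50% at the single test dose, limit read from the data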;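 also: plate controls were DMSO with enzyme for no effect and no enzyme buffer wells for full effect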
SENP6 block – SENP6 protease inhibitors, primary screen, biochemical, luminescence, uHTS; Sentrin-specific protease 6 (Homo sapiens), Q9GZR1; inhibition, % at 10 µM; hit rate 1.8% among 330,000; Recombinant SENP6 catalytic domain, aminoluciferin luminescence;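 active = inhibition above about 50% at the single tested dose, limit read from the data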;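 also: plate controls were DMSO wells with enzyme for no effect and DMSO wells lacking enzyme for full effect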
SENP8 block-1 – SENP8 protease inhibitors, primary screen, biochemical, luminescence; inhibition, % at 10 µM; purified SENP8, Z-RLRGG-aminoluciferin cleavage; hit rate 1.2% among 330,000; Sentrin-specific protease 8 (Homo sapiens), Q96LD8; AID 2540, 2010; in the data active = inhibition above about 50%
SENP8 block-2 – human SENP8 protease inhibitors, primary screen, biochemical, fluorescence, Nedd8 protein substrate, uHTS; Sentrin-specific protease 8 (Homo sapiens), Q96LD8; recombinant SENP8; inhibition, % at 20 µM; hit rate 0.64% among 360,000; in the data active = inhibition mostly above about 40%, no sharp cut-off; inactive = mostly below about 27%
Apaf-1 inh conf – Apaf-1 inhibitors, single-dose retest, confirmation, biochemical, fluorescence, DEVD-Rh110, 20 µM; shares compounds with Apaf-1 inh; reconstituted apoptosome, caspase-3 DEVD-Rh110 fluorescence; inhibition, % at 20 µM; hit rate 25% among 1,800;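 active = mean inhibition of at least 40% at 20 µM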;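 also: plate controls were DMSO wells for no effect and DEVD-CHO caspase inhibitor control wells for full effect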
Rh110 quench – Rh110 fluorescence interference by putative Apaf-1 inhibitors, confirmation, artefact control for Apaf-1 inhibitor project, biochemical, 20 µM; shares compounds with Apaf-1 inh; quenched caspase reaction; activation (fluorescence interference), % at 20 µM; 1,800 tested, under 10 active; AID 504615, 2011;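 active = signal rise of 40% or more at 20 µM, treated as a fluorescence artifact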
Apaf1 inh interf – fluorescence interference of Apaf-1 inhibitor hits, dose response, artefact control for Apaf-1 inhibitor project; shares compounds with Apaf-1 inh; fluorescence interference counterscreen, Apaf-1 assay format; IC50, µM; 460 tested, under 10 active; call rule not given here
An asterisk follows results filed as active; i = inactive; . = no result shown.

SMILES	Apaf-1 inh	UBC13 inh	SENP7 block	SENP6 block	SENP8 block-1	SENP8 block-2	Apaf-1 inh conf	Rh110 quench	others
CCOc1ccc2nc(N(CCCN(C)C)C(=O)c3ccc(S(=O)(=O)N4CCCC4)cc3)sc2c1	12.1	27.1	-3.1	-3.8	6.8	11.1	.	.
CCCCC(CC)CN1C(=O)/C(=C/c2ccncc2)SC1=S (centres undefined)	41.9*	-12.8	-5.8	-18.6	-14.3	24.8	17.2	9.7
O=c1cc(-c2ccsc2)oc2ccc(-c3ccc4cc[nH]c4c3)cc12	13.2	-5.7	10.6	30.5	-17.2	-69.8	.	.
Cc1ccc(OCC(=O)N(Cc2nnc(-c3ccccc3Cl)o2)C2CC2)cc1C	56.2*	4.2	3.0	-22.7	-10.6	-8.3	49.1*	9.1	Apaf1 inh interf=>100
Cc1nnc(SCC(=O)Nc2sccc2C#N)s1	4.0	0.6	-4.5	11.9	3.5	-3.4	.	.
CCOC(=O)c1c(NC(=O)CN2CCN(C(=O)c3ccco3)CC2)sc2c1CCCC2	47.9*	13.4	3.5	-1.1	2.7	8.5	7.5	10.3
Cc1cc(C)c(S(=O)(=O)NCc2ccc3c(c2)cc(C)n3C)c(C)c1	44.0*	6.0	2.1	5.8	6.5	-70.7	3.1	-1.4
CN1CCc2cccc3c2[C@@H]1Cc1ccc(O)c(O)c1-3	49.9*	7.2	15.4	37.7	14.2	-150.4	24.7	14.1
CCc1noc(C)c1C(=O)Nc1ccc(C#N)cc1	-1.9	1.5	-8.9	-11.8	-1.1	10.4	.	.
CCCCCCCCCn1c2c(c(=N)c3c1CCC3)CCC2	49.7*	30.9	-5.9	-22.6	-4.7	13.0	17.5	9.5
COc1ccc(C2CC(=O)Oc3c(C(CCN4CCCC(C)C4)c4ccc(N(C)C)cc4)c(OC)cc(OC)c32)cc1 (centres undefined)	49.1*	34.8	1.2	-3.4	-12.0	9.2	18.2	12.4
CN(C)CCN(C(=O)c1ccc2c(c1)CCCC2)c1nc2cc3c(cc2s1)OCCO3	43.6*	41.0	14.1	6.0	-9.9	9.1	25.1	9.3
CC1(C2CC2)NC(=O)N(CC(=O)Nc2ccccc2F)C1=O (centres undefined)	-7.2	-0.9	-5.8	-1.3	10.7	4.4	.	.
CC[C@@H]1C/C=C\Cc2ccccc2[C@H](C(=O)C[C@@H](O)CC(C)=O)OC1=O	15.2	-8.7	-7.9	-13.7	-7.4	18.5	.	.
C[C@H]1CCCCO[C@H](CN(C)CC2CCCCC2)[C@@H](C)CN([C@@H](C)CO)C(=O)c2cc(NS(=O)(=O)c3ccccc3)ccc2O1	.	.	.	.	.	11.1	.	.
Cc1nn(-c2ccccc2)c(C)c1/C=N/NC(=O)CSc1nnc(-c2ccccc2)n1-c1ccc(Cl)cc1	20.4	5.0	3.7	-14.7	0.8	7.5	.	.
Cc1ccc(C)n1-c1ccc(C(=O)NN=C2CCCC2)cc1	1.6	-6.4	-2.6	1.4	-3.8	6.8	.	.
CC(=O)Nc1cc2cc(NS(=O)(=O)c3ccc(C)cc3)ccc2oc1=O	-8.4	2.1	-1.6	-15.9	13.5	-290.5	.	.
Cc1cc(NC(=O)CSCC(=O)Nc2ccc(C)c(C)c2)no1	53.7*	-1.8	-12.0	-16.0	-20.3	10.3	3.5	-3.6
CCc1ccc2c(c1)NC(=O)C2(C)Cc1ccccc1Cl (centres undefined)	.	.	.	.	.	1.3	.	.
CN1CCN(c2ccc(NC(=O)COc3ccccc3)cc2Cl)CC1	49.5*	2.6	-2.1	-0.4	2.3	4.9	15.1	6.3
CC(=O)Nc1cccc(C(=O)NC(C)c2ccc(-n3ccnc3)cc2)c1 (centres undefined)	40.7*	10.0	-10.2	-25.2	-11.3	-5.4	35.5	2.8
O=C(Nc1ccc(-c2nc3ccc(NC(=O)c4cccs4)cc3[nH]2)cc1)c1cccs1	68.9*	41.2	-10.7	-6.0	-0.7	-96.4	90.0*	6.7	Apaf1 inh interf=>100
Cc1sc2ncnc(N3CCC(C(=O)N(C)CC(=O)Nc4ccccc4Cl)CC3)c2c1C	59.9*	21.6	7.9	12.5	8.8	7.4	35.2	0.9
CCCCCOC(=O)c1c(N)n(CCOC)c2nc3ccccc3nc12	94.0*	-14.6	63.9*	8.5	62.7*	-262.2	27.2	13.1
SMILES	Apaf-1 inh	UBC13 inh	SENP7 block	SENP6 block	SENP8 block-1	SENP8 block-2	Apaf-1 inh conf	Rh110 quench	others
CN(C)CCNC(=O)C(=O)NCC1OCCN1S(=O)(=O)c1ccc(F)cc1 (centres undefined)	.	.	.	.	.	10.3	.	.
CN(C)CCNC(=O)C(=O)NCC1OCCN1S(=O)(=O)c1cc(F)ccc1F (centres undefined)	46.5*	24.0	-11.7	-4.8	-1.7	9.8	21.0	4.8
Cc1ccc(-c2noc(-c3cc4ccccc4oc3=O)n2)cc1	8.0	11.0	-4.6	17.6	0.5	-448.5	.	.
CCN1/C(=C/C(C)=C/c2sc3ccccc3[n+]2CC)Sc2ccccc21	52.7*	-250.6	-0.8	11.1	18.2	35.2	60.6*	29.6	Apaf1 inh interf=51.2*
C#CCOCCOCCOCCNc1nc(N2CCN(C(=O)[C@H](CCCCN)n3cc(CCCC)nn3)CC2)nc(N2CCN(C(=O)[C@H](CCCCN)n3cc(CCCC)nn3)CC2)n1	49.6*	7.9	-7.0	-20.1	-12.2	22.8	11.1	-3.1
COC(=O)C1CC2=C(CCC2=O)N(c2ccccc2)C1=O (centres undefined)	.	.	.	.	.	-28.2	.	.
CCN1C(=O)/C(=C\c2ccncc2)SC1=S	13.2	-11.7	5.2	-11.6	5.0	13.2	.	.
CN1/C(=N\O)c2cccc3cccc1c23	86.2*	0.3	10.1	20.4	4.1	-409.2	20.0	-0.1
CCC1CCCCN1CCCNC(=O)C1CCCN(c2ncnc3c2nc2n3CCCCC2)C1 (centres undefined)	11.2	34.6	0.1	-4.7	-6.4	12.9	.	.
CC12CCC(=O)N1C(C(=O)Nc1ccccc1N1CCCCC1)CS2 (centres undefined)	48.1*	12.5	-5.6	-7.9	-15.0	-1.0	29.0	-0.9
O=C1c2[nH]nc(-c3ccccc3O)c2C(c2cccc(Cl)c2)N1Cc1ccco1 (centres undefined)	42.0*	-9.7	-6.8	-15.7	-29.3	2.6	33.7	3.7
Cc1ccc(C)c(NC(=O)CS(=O)(=O)c2cccc3nsnc23)c1	-15.7	1.6	1.9	6.4	-0.5	9.4	.	.

Assay outcomes as filed in PubChem BioAssay.
